Publication PMC10996840 (RSC Advances, 2024)
Values joined by “and” are separate entries in the source; they are usually repeats but may differ in a detail not shown here. Equal entries are not always repeated. Where two headings read alike, the source gives them in different places. Values belong to the compound of their own block, whether it stands above or below them.

What was measured:
HepG2 cells = experiment: MTT cytotoxicity assay against HepG2 cells; type: cell-based, human
Outline: (§1)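 Cells kept in RPMI-1640 with L-glutamine at 37 °C under 5% CO2. Plated at 5 × 10^4 cells per well in triplicate. Next day they received test compound at 0.01, 0.1, 1, 10 and 100 μM. Viability read by MTT. IC50 came from a nonlinear dose–response fit of % viability against concentration.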

MCF-10A cells = experiment: MTT cytotoxicity assay against normal MCF-10A cells; type: cell-based; conditions: for IC50: Homo sapiens, MCF-10A, read-out: IC50 ± SD MCF-10A; for IC50 ± SD MCF-10A: MTT assay, normal MCF-10A cells, mean ± SD, n = 3
Outline: as §1

PIM-1 kinase [1] = target: T1, PIM-1 kinase (Homo sapiens, UniProt P11309); experiment: PIM-1 kinase inhibitory assay; type: biochemical; conditions: for % of PIM-1 inhibition: concentration not given
T1 sequence (P11309 whole entry): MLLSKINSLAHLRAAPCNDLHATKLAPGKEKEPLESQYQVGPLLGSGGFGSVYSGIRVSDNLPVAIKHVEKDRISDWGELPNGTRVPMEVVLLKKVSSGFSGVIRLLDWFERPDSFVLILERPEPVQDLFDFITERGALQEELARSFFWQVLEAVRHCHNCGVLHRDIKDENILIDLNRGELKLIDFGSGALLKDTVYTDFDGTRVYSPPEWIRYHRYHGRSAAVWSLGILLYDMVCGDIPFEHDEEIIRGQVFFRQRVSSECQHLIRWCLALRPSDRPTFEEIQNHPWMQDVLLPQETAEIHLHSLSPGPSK

MCF-7 cells [2] = experiment: Annexin V/PI staining flow cytometry; type: cell-based, human; conditions: MCF-7 cells treated at IC50 = 0.57 μM, 48 h
Outline: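 MCF-7 cells seeded at 3–5 × 10^5 per well, incubated overnight, then exposed to test compound for 48 h. Supernatant and cells collected and rinsed in ice-cold PBS. Resuspended in annexin binding buffer (CaCl2, NaCl, Hepes/NaOH, pH 7.4) with annexin V-FITC (1:100) and PI (10 μg mL−1), kept 30 min in the dark, then analysed on a FACSCalibur flow cytometer.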

MCF-7 cells [3] = experiment: DNA content flow cytometry cell cycle analysis; type: cell-based, human; conditions: MCF-7 cells treated at IC50 = 0.57 μM, 48 h
[4] = tested on: P53, Bax, caspases-3,8,9, Bcl-2 and PIM-1 gene expression in MCF-7 cells; experiment: RT-PCR of apoptosis-related genes; type: cell-based, human; conditions: MCF-7, IC50 = 0.57 μM, 48 h, normalized to β-actin, control = 1
Outline: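 MCF-7 cells treated with test compound for 48 h, then taken for RT-PCR of apoptosis-related genes. Ct values were normalised to β-actin to give relative expression as fold change versus untreated control (set to 1). Values average three independent runs.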

PIM-1 kinase [5] = target: T1, PIM-1 kinase; conditions: read-out: IC50 ± SD PIM-1 kinase inhibition; previously reported value ref 32; cited from earlier work
[6] = read-out: IC50 ± SD HepG2, MTT assay, liver cancer HepG2 cells, mean ± SD, n = 3

Compound: N#Cc1c(-c2ccc(Cl)cc2)c2c(=O)[nH]cnc2n(C2CCCCC2)c1=O [Compound 9, 5-(4-Chlorophenyl)-8-cyclohexyl-4,7-dioxo-3,4,7,8-tetrahydropyrido[2,3-d]pyrimidine-6-carbonitrile]
IC50 (HepG2 cells; [6]): 4.6 ± 0.34 µM

Compound: N[C@H]1CC[C@H](Nc2nc(Nc3cccc(C(F)(F)F)c3)c3c(=O)[nH]ccc3n2)CC1 [SKI-O-068]
IC50 (PIM-1 kinase [5]): 0.123 ± 0.014 µM

Compound: CN[C@@H]1C[C@H]2O[C@@](C)([C@@H]1OC)n1c3ccccc3c3c4c(c5c6ccccc6n2c5c31)C(=O)NC4 [Staurosporine, reference compound]
IC50 (HepG2 cells; Homo sapiens, HepG2, read-out: IC50 ± SD HepG2): 5.07 ± 0.36 µM

Now from value to compound, other results behind:

IC50 (PIM-1 kinase [1]): 0.0114 ± 0.00013 µM | % of PIM-1 inhibition (PIM-1 kinase [1]): 97.8 ± 1.8%
Compound: N#Cc1c(-c2ccc(Cl)cc2)c2c(=O)[nH]c(-c3ccc(Cl)cc3Cl)nc2n(C2CCCCC2)c1=O [Compound 4, 5-(4-Chlorophenyl)-8-cyclohexyl-2-(2,4-dichlorophenyl)-4,7-dioxo-3,4,7,8-tetrahydropyrido[2,3-d]pyrimidine-6-carbonitrile]
IC50 (HepG2 cells; [6]): 1.13 ± 0.19 µM | IC50 (MCF-10A cells): 47.6 ± 3.1 µM | IC50 ± SD MCF-10A (MCF-10A cells): non-toxic | early apoptosis (Q4) (MCF-7 cells [2]): 22.11% | increase of cell apoptosis versus untreated control (MCF-7 cells [2]): 58.29 fold and 58.3 fold | late apoptosis (Q2) (MCF-7 cells [2]): 14.03% | total apoptosis (MCF-7 cells [2]; untreated control 0.62%): 36.14% | cell population at G2/M phase (MCF-7 cells [3]; control 18.86%): 4.47% | cell population at G1 phase (MCF-7 cells [3]; control 48.37%): 56.36% | Bax gene expression fold change [4]: 6.7 fold | Bcl-2 gene expression fold change [4]: 0.11 fold | P53 gene expression fold change [4]: 7.9 fold | PIM-1 gene expression fold change [4]: 0.31 fold | caspase-3 gene expression fold change [4]: 11.2 fold | caspase-8 gene expression fold change [4]: 1.23 fold | caspase-9 gene expression fold change [4]: 8.9 fold

IC50 (PIM-1 kinase [1]): 0.0346 ± 0.00018 µM | % of PIM-1 inhibition (PIM-1 kinase [1]): 89.6 ± 2.1%
Compound: N#Cc1c(-c2ccc(Cl)cc2)c2c(=O)[nH]c(CCl)nc2n(C2CCCCC2)c1=O [Compound 6, 2-(Chloromethyl)-5-(4-chlorophenyl)-8-cyclohexyl-4,7-dioxo-3,4,7,8-tetrahydropyrido[2,3-d]pyrimidine-6-carbonitrile]
IC50 (MCF-10A cells): 43.5 ± 2.9 µM | IC50 ± SD MCF-10A (MCF-10A cells): non-toxic

IC50 (PIM-1 kinase [1]): 0.0172 ± 0.0002 µM | % of PIM-1 inhibition (PIM-1 kinase [1]): 94.6 ± 2.1%
Compound: N#Cc1c(-c2ccc(Cl)cc2)c2c(=O)[nH]c(=S)[nH]c2n(C2CCCCC2)c1=O [Compound 10, 5-(4-Chlorophenyl)-8-cyclohexyl-4,7-dioxo-2-thioxo-1,2,3,4,7,8-hexahydropyrido[2,3-d]pyrimidine-6-carbonitrile]
IC50 (MCF-10A cells): ≥ 50 µM | IC50 ± SD MCF-10A (MCF-10A cells): non-toxic

IC50 (PIM-1 kinase [1]): 0.0214 ± 0.00024 µM | % of PIM-1 inhibition (PIM-1 kinase [1]): 92.1 ± 1.9%
Compound: N#Cc1c(-c2ccc(Cl)cc2)c2c(=O)[nH]nnc2n(C2CCCCC2)c1=O [Compound 11, 5-(4-Chlorophenyl)-8-cyclohexyl-4,7-dioxo-3,4,7,8-tetrahydropyrido[2,3-d][1,2,3]triazine-6-carbonitrile]
IC50 (MCF-10A cells): ≥ 50 µM | IC50 ± SD MCF-10A (MCF-10A cells): non-toxic
